Hits are enriched below; roughly 3.4% of the tested compounds scored in any of these assays.
GPR7 antag: antagonists of human GPR7 (neuropeptides B/W receptor 1). P48145. GPR7-expressing cells, fluorescence antagonist assay. inhibition, % at 4.4 µM. 1.1% of 290,000 active; in the data active = inhibition above about 16%, passing the limit was not always enough;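 also: cells stimulated with the agonist NPW; 0% = agonist with vehicle and 100% = vehicle without agonist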
Target sequence (P48145 whole entry, looked up): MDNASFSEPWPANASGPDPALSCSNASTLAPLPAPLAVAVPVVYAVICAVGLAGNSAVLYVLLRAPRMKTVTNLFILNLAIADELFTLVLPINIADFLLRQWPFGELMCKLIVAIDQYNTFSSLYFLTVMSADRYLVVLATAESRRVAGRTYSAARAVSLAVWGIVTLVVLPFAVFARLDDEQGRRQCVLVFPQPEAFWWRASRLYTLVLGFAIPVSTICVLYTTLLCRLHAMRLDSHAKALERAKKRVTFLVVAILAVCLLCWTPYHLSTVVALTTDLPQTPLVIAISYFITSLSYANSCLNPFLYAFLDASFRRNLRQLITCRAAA
LANA-H2A inh: blocks KSHV LANA binding to histone H2A/H2B. cell-free LANA-H2A/H2B peptide, fluorescence polarization. inhibition, % (no concentration beside the values). 0.6% of 320,000 active. Q9QR71; in the data active = inhibition mostly above about 10%, no sharp cut-off; inactive = mostly below about 6.7%
TAAR1 antag: antagonists of human TAAR1. CHO RD-HGA16 TAAR1, Fluo-8 calcium fluorescence, antagonist. inhibition, % at 3 µM. Q96RJ0. 1.5% of 360,000 active. AID 624466;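 active = inhibition above a per-plate cutoff, the mean inhibition of test compounds on that plate plus 3 SD, cut at about 49% in these data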;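 also: 0% = DMSO plus EC80 beta-PEA response and 100% = DMSO alone without agonist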
Target sequence (Q96RJ0 whole entry, looked up): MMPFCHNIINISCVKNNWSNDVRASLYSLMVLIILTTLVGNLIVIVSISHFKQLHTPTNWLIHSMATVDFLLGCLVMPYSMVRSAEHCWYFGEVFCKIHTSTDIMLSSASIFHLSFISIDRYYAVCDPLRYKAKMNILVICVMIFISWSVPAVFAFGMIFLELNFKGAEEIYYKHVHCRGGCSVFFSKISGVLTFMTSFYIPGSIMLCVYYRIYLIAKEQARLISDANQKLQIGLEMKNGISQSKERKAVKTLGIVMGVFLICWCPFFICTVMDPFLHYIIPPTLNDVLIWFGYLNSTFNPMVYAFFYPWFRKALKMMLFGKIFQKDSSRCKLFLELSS
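System: CHO RD-HGA16 cells bearing hTAAR1. Reagent: EC80 β-phenethylamine stimulus. Schedule: seeding 17-24 h prior, 75-min 37 °C, 30-min RT dye loading. Signal: Fluo-8 intracellular calcium dye fluorescence, real-time kinetic reads. Read-out: % inhibition from peak post-agonist over basal fluorescence ratio. Benchmarks: vehicle wells and EC80 agonist wells. Replicates: n of 1.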
zfTRPN1 agonist: agonists of zebrafish TRPN1 channel | HEK293 zebrafish TRPN1-YFP, Fluo-8 calcium fluorescence; 100% = response to 87 µM carbachol | activation, % at 3 µM | 0.18% of 220,000 active;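 active = activation above its plate's cutoff, the mean activation of test wells on that plate plus 3 SD, cut at about 19% in these data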;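 also: 0% = DMSO alone and 100% = 87 µM carbachol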
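Assay system: Zebrafish TRPN1-YFP in HEK293 cells | Incubation: Dye loading 1 h at 37 °C, then 30 min room temperature | Measured by: Kinetic Fluo-8 fluorescence, ex 470-495, em 515-575 nm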
TRPML3 agonist: agonists of human TRPML3 channel. Q8TDD5. HEK293 TRPML3-YFP, Fluo-8 calcium fluorescence; 100% = the carbachol control signal. activation, % at 3 µM. 0.29% of 220,000 active. AID 1448;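 active = activation above its plate's cutoff, the mean activation of the plate's test wells plus 3 SD, cut at about 12% in these data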;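 also: 0% = DMSO only wells and 100% = carbachol wells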
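Test system: HEK293 cells stably carrying human TRPML3-YFP; Doses: single dose, 3 µM final nominal compound, 0.3% DMSO final; Schedule: dye loading 1 h 37 °C then 30 min ambient, 125 s read; Technique: Fluo-8 calcium fluorescence; Benchmarks: high control carbachol 87 µM, low control DMSO.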
TAAR1 agonist: agonists of human TAAR1 | Q96RJ0 | CHO RD-HGA16 TAAR1, Fluo-8 calcium fluorescence; vehicle wells 0%, saturating PEA agonist 100% | activation, % at 3 µM | 0.99% of 360,000 active | AID 624467;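 active = activation above the mean activation of all test compounds in the run plus 3 SD, cut at about 38% in these data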
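Test system: RD-HGA16 (CHO) cells co-expressing Gα16 and hTAAR1 | Doses: Single dose, 3 µM | Schedule: 17-24 h seeding, 75 min 37 °C dye, 30 min RT | Evaluation: % activation from peak over basal fluorescence ratio, DMSO-to-PEA scaled | Technique: Kinetic Fluo-8 calcium fluorescence | Benchmarks: Low control DMSO, high control PEA (EC100)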
GPR7 antag conf: human GPR7 antagonism, confirmation assay; shares compounds with GPR7 antag; GPR7-expressing cells, calcium fluorescence antagonist mode; inhibition, % at 4.4 µM; 52% of 2,400 active; AID 1952; in the data active = inhibition above about 24%;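 also: stimulated with the GPR7 agonist NPW; 0% = agonist plus vehicle and 100% = vehicle alone without agonist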
MCHR1 antag: antagonizes human MCHR1, a GPR7 antagonist counter-screen; shares compounds with GPR7 antag; inhibition, % at 4.4 µM; MCHR1-expressing cells, fluorescence antagonist assay; AID 2148; 62% of 2,400 active; in the data active = inhibition above about 22%;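 also: 0% = vehicle with agonist and 100% = vehicle without agonist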
* hit, by the source's call.

Screening COc1cc(-c2cc(C(=O)Nc3ccc(S(N)(=O)=O)cc3)c3ccccc3n2)cc(OC)c1OC returned GPR7 antag -3, LANA-H2A inh 0, TAAR1 antag 26 and TAAR1 agonist -1.
O/N=C(/c1ccc(Cl)cc1)C1CC1c1ccccc1 (stereo not given) was read as GPR7 antag 34*, LANA-H2A inh 3, TAAR1 antag 6, TAAR1 agonist -3, GPR7 antag conf 22 and MCHR1 antag 11.
For COC(=O)C1=C(C)N(Cc2ccc(C(F)(F)F)cc2)C(=NCc2ccccc2)NC1c1cccc(C(F)(F)F)c1 (stereo not given) the results were TAAR1 antag 29 and TAAR1 agonist 18.
`CCN1C(=NCc2cccc(Cl)c2)N[C@@H](c2cccc(F)c2)C(C(=O)OC)=C1C` gave GPR7 antag 33*, LANA-H2A inh 2, TAAR1 antag 19, TAAR1 agonist 24, GPR7 antag conf 58* and MCHR1 antag 30*.
CC(=O)c1c(NCc2ccccc2)nc(=O)n(-c2ccccc2)c1C was read as GPR7 antag 0, LANA-H2A inh -1, TAAR1 antag 10, zfTRPN1 agonist 0, TRPML3 agonist 0 and TAAR1 agonist 9.
Screening CCCCc1nnn2c1C1c3cc(Br)ccc3CCN1C(=O)C2 (stereo not given) returned TAAR1 antag -20 and TAAR1 agonist 2.
Screening CCN(CC)S(=O)(=O)c1ccc(NC(=O)COc2nc3ccccc3nc2N2CCOCC2)cc1 returned GPR7 antag 24*, LANA-H2A inh 3, TAAR1 antag -24, zfTRPN1 agonist -1, TRPML3 agonist -1, TAAR1 agonist 2, GPR7 antag conf 4 and MCHR1 antag 7.
Cc1cc(-c2ccc(S(=O)(=O)N3CCN(c4cccc(C)c4C)CC3)s2)on1 was read as GPR7 antag 29*, LANA-H2A inh 3, TAAR1 antag -3, TAAR1 agonist 3, GPR7 antag conf 15 and MCHR1 antag 40*.
For COC(=O)c1cc2c(c3c4cc(F)ccc4n(S(=O)(=O)c4ccccc4)c13)C(=O)N(Cc1ccco1)C2 the results were TAAR1 antag -8 and TAAR1 agonist 1.
`CCCC[n+]1c(C)sc2ccc(C)cc21` gave GPR7 antag 14, LANA-H2A inh 3, TAAR1 antag -9, zfTRPN1 agonist -1, TRPML3 agonist 0 and TAAR1 agonist 2.
`NS(=O)(=O)c1ccc(CNC(=S)Nc2ccc(Cl)c(Cl)c2)cc1` gave GPR7 antag 33*, LANA-H2A inh -1, TAAR1 antag 28, zfTRPN1 agonist 0, TRPML3 agonist 0, TAAR1 agonist 8, GPR7 antag conf 41* and MCHR1 antag 40*.
Screening NC(=O)c1ccsc1NC(=O)c1ccc2c(c1)CCCC2 returned GPR7 antag -6, LANA-H2A inh -3, TAAR1 antag 24, zfTRPN1 agonist -2, TRPML3 agonist 1 and TAAR1 agonist -1.
For COc1cccc(NC(=O)CN(C)C(=O)c2cccc(S(=O)(=O)N3CCN(c4ccccc4)CC3)c2)c1 the results were GPR7 antag 24*, LANA-H2A inh 0, TAAR1 antag -3, TAAR1 agonist 6, GPR7 antag conf 16 and MCHR1 antag 39*.
`CC(NC(=O)C1CCN(C(=O)c2ccc(F)cc2)CC1)c1ccc(-n2ccnc2)cc1` (stereo not given) gave LANA-H2A inh 0, TAAR1 antag -14 and TAAR1 agonist 1.
`Cc1cccc(C(c2c(C)nn(-c3ccccc3)c2N)c2c(C)nn(-c3ccccc3)c2N)c1` gave GPR7 antag 21*, LANA-H2A inh 1, TAAR1 antag -3, zfTRPN1 agonist 6, TRPML3 agonist 3, TAAR1 agonist 8, GPR7 antag conf 21 and MCHR1 antag 12.
For CC(=O)Oc1c(I)cc(I)cc1C(=O)Nc1ccc(Cl)cc1 the results were GPR7 antag 27*, LANA-H2A inh -5, TAAR1 antag 7, TAAR1 agonist 3, GPR7 antag conf 6 and MCHR1 antag 61*.
For CC1CCN(CCCNC(=O)c2ccc(CSCc3cccc(Cl)c3)o2)CC1 the results were GPR7 antag 22*, LANA-H2A inh -8, TAAR1 antag 12, zfTRPN1 agonist 0, TRPML3 agonist -1, TAAR1 agonist 9, GPR7 antag conf 17 and MCHR1 antag 13.
For Cc1ccc(NC(=O)CSc2ncnc3ccccc23)cc1S(=O)(=O)N1CCCCCC1 the results were GPR7 antag 24*, TAAR1 antag 24, zfTRPN1 agonist 1, TRPML3 agonist 1, TAAR1 agonist 5, GPR7 antag conf 53* and MCHR1 antag 71*.
For COc1ccc(-c2nc3ccccn3c2NCc2ccc3c(c2)OCO3)cc1 the results were GPR7 antag -8, LANA-H2A inh -3, TAAR1 antag 44, zfTRPN1 agonist -1, TRPML3 agonist 0 and TAAR1 agonist 16.
CCN(CC)C(=O)CSc1nc(N)c(C#N)c(-c2cccs2)c1C#N was read as GPR7 antag -4, LANA-H2A inh -5, TAAR1 antag -10, zfTRPN1 agonist 2, TRPML3 agonist 1 and TAAR1 agonist 14.
For Cc1cc(N2CCNC[C@H]2C)ccc1N1C[C@@H](C)O[C@@H](C)C1 the results were TAAR1 antag 9 and TAAR1 agonist 2.
Screening CCOC(=O)C1(CCCc2ccccc2)CCN(C(=O)c2n[nH]c(CC)c2C)CC1 returned TAAR1 antag 1 and TAAR1 agonist 5.
For O=P1(O)CC2=C(CC=CC2)C1 the results were TAAR1 antag -15 and TAAR1 agonist 3.
Cc1ccc(CSCCNC(=O)CSCc2ccc([N+](=O)[O-])cc2)cc1 was read as GPR7 antag 27*, LANA-H2A inh -3, TAAR1 antag 17, zfTRPN1 agonist -2, TRPML3 agonist 0, TAAR1 agonist 4, GPR7 antag conf 49* and MCHR1 antag 45*.
Screening O=c1[nH]nc(-c2n[nH]c(=O)o2)o1 returned TAAR1 antag 6 and TAAR1 agonist -1.
COc1ccc(Cl)cc1NS(=O)(=O)c1cccc(C(=O)NCC(c2ccco2)N(C)C)c1 (stereo not given) was read as GPR7 antag -7, LANA-H2A inh -5, TAAR1 antag -12 and TAAR1 agonist 2.

Assay outcomes: PubChem, several laboratories
